Data on three compounds can be found in publication PMC10622895 (Proceedings of the National Academy of Sciences of the …, 2023).

For series [1] the following is noted: ref [1]; cited from earlier work.
The subject of a further series is BCM2665 PDX. The series can be described thus: IHC of cleaved PARP1 in PDX tumors. The format is in vivo, mouse. In short, it runs like this: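 Tumors were taken the day after the last dose for cleaved PARP1 IHC. Percent positive cells was scored on twelve 10× images from three xenografts per group.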
The subject of series [2] is mouse intestinal epithelium. The series can be described thus: IHC of cleaved PARP1 and Ki67 in mouse intestine. It counts as in vivo. The conditions noted are these: mice of the BCM2665 experiment. In short, it runs like this:
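NSG mice carried BCM2665 breast cancer PDX. Mice were euthanized the day after the last dose. Intestine was IHC-stained for cleaved PARP1 (10× objective), with percent positive cells determined by image analysis. Ki67 IHC was done on intestinal epithelium (20× objective).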

The subject of a further series is BCM3107 TNBC PDX. The experiment in a line: Patient-derived xenograft in NSG mice. It counts as in vivo, mouse. The conditions noted are these: 5D4 40 mg/kg i.p. twice weekly; talazoparib 0.5 mg/kg daily × 5 per week. (In general: In xenograft studies the graft and the host belong to different species.)

In the case of `O=C(O)CN(CC(=O)O)Cc1cc2c(cc1O)Oc1cc(O)c(CN(CC(=O)O)CC(=O)O)cc1C21OC(=O)c2ccccc21` [calcein], the membrane permeability result in series [1] is “lacks membrane permeability”.

As to `Cn1ncnc1[C@H]1c2n[nH]c(=O)c3cc(F)cc(c23)N[C@@H]1c1ccc(F)cc1` [talazoparib], the “apoptosis in PDX (PARP-1 cleavage, IHC)” value with BCM2665 PDX was “only had mild proapoptotic effect”. In addition, in series [2], the “apoptosis and Ki67 staining in mouse intestinal epithelium” value is recorded as “neither induced apoptosis nor affected Ki67 staining”. The “tumor response, single agent” value in the series on BCM3107 TNBC PDX is “resistant”.

`CNCc1ccc(-c2[nH]c3cc(F)cc4c3c2CCNC4=O)cc1` [rucaparib]: the “viability of nontransformed hepatocytes” value in the series on AML12 mouse hepatocytes is recorded as “did not elicit any effect”.
